For assay [1], the species on record is Homo sapiens. Put plainly: Relative activity (compared to acetylsalicylic acid) for in vitro inhibition of collagen-induced human platelet aggregation. The class given is functional.
The species named for assay [2] is Homo sapiens. Description: In vitro inhibition of collagen-induced human platelet aggregation. It is filed as functional, organism-based. The essentials: (§1)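 Human venous blood citrated with 10% v/v sodium citrate (3.8%); platelet-rich plasma spun at 300g, 10 min, 4 °C, used within 2 h. Compound in Me2SO (1% final) preincubated 10 min at room temperature; aggregation triggered by collagen 0.02 mg/mL final or ADP 0.85 μg/mL final; maximum rate read in Born aggregometer. EC50 from log dose–effect regression with 95% confidence limits.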

For assay [3], the species on record is Homo sapiens. Put plainly: In vitro inhibition of ADP-induced human platelet aggregation. It is filed as functional. The essentials:
as §1

Assay [4] relates to Rattus norvegicus. Description: Activity relative to dihydralazine for in vitro hypotensive activity in anesthetized rats. It is filed as functional. The conditions noted are these: in the assay text read “in vivo” for “in vitro”. The essentials: (§2)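 Male Sprague-Dawley rats, 230-280 g, urethane-anesthetized (ip); carotid arterial pressure recorded continuously by pressure transducer. Compounds given ip at 2 mL/kg. ED20, dose lowering mean carotid pressure by 20%, from log dose–effect regression; dihydralazine as reference.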

Assay [5] has as its system Rattus norvegicus. Put plainly: Ex vivo inhibition of collagen-induced rat platelet aggregation after peroral administration. The class given is functional. Particulars: po. The essentials:
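Male Sprague-Dawley rats, 200-250 g, dosed orally, three rats per dose. Blood drawn by heart puncture under ether 1 h post-dose; platelet-rich plasma prepared by centrifugation; aggregation induced with collagen 0.02 mg/mL final, maximum rate read in Born aggregometer.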

Assay [6] has as its system Rattus norvegicus. Description: In vitro hypotensive activity in anesthetized rats after intraperitoneal administration. The conditions noted are these: ip, in the assay text read “In vivo” for “In vitro”. The class given is functional. The procedure, abridged: as §2
For assay [7], the species on record is Rattus norvegicus. Description: Relative activity in rats based on acetylsalicylic acid. It is filed as functional.
A short description of assay [8]: In vitro inhibition of collagen induced aggregation of human plateles and the ratio of ED33 to EC50 was reported. It is filed as functional. The procedure, abridged:
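Ratio of oral ED33 (male Sprague-Dawley rats, 3 per dose, blood taken 1 h post-dose, collagen-triggered aggregation) to in vitro EC50 (human citrated platelet-rich plasma, 10 min room-temperature preincubation in 1% Me2SO, collagen 0.02 mg/mL final, regression-derived).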

SMILES strings stand for the structures. Values after ≈ are worked out from the molar mass of the structure shown. Bounds are passed on as bounds.

`COc1ccc2c(c1)c(CC(=O)O)c(C)n2C(=O)c1ccc(Cl)cc1` [INDOMETHACIN] came in with a Relative activity in the assay listed under Homo sapiens [1] of 2.47. The compound also returned an EC50 in the assay filed under Homo sapiens [2] of 200 µg/mL (≈ 559 µM).

`CC1CC(=O)NN=C1c1ccc(NC(=O)C(C)(C)CBr)cc1` (stereo not given): in the assay filed under Homo sapiens [3] (Homo sapiens, read-out: EC50), the EC50 came to 0.5 µg/mL (≈ 1.37 µM). The Relative activity in the assay filed under Homo sapiens [1] stood at 1123; in the assay with Rattus norvegicus [4], 0.99; in the assay filed under Rattus norvegicus [7] it was 66.6. The same compound gave an ED33 in the assay with Rattus norvegicus [5] of 3.5 mg/kg. The compound also came in with an ED20 with Rattus norvegicus [6] of 0.34 mg/kg. In addition, in assay [8], the Ratio came out at 8.

As for `CC1CC(c2ccc(NC(=O)CCl)cc2)=NNC1=O` (stereo not given), the EC50 is 21.9 µg/mL (≈ 78.3 µM) in the assay filed under Homo sapiens [3] (Homo sapiens, read-out: EC50) and 6.31 µg/mL (≈ 22.6 µM) in the assay listed under Homo sapiens [2] (Homo sapiens, read-out: EC50). For the same compound, the Relative activity was 78 in the assay filed under Homo sapiens [1] and less than 0.34 in the assay on Rattus norvegicus [4]. The ED20 in the assay with Rattus norvegicus [6] was more than 1 mg/kg.

With `CCN(CC)CC(=O)Nc1ccc(C2=NNC(=O)CC2)cc1.Cl`, the EC50 was approximately 10 µg/mL in the assay filed under Homo sapiens [3] (Homo sapiens, read-out: EC50) and approximately 10 µg/mL in the assay filed under Homo sapiens [2] (Homo sapiens, read-out: EC50). The Relative activity in the assay listed under Homo sapiens [1] was approximately 49; in the assay on Rattus norvegicus [4], less than 0.34. The same compound displayed an ED20 in the assay with Rattus norvegicus [6] of more than 1 mg/kg.

Consider `CCC(Cl)C(=O)Nc1ccc(C2=NNC(=O)CC2)cc1` (stereo not given), for which the EC50 in the assay listed under Homo sapiens [3] (Homo sapiens, read-out: EC50) came to 1.47 µg/mL (≈ 5 µM); in the assay listed under Homo sapiens [2] (Homo sapiens, read-out: EC50), 3.16 µg/mL (≈ 10.8 µM). Further, the Relative activity in the assay listed under Homo sapiens [1] came to 156; in the assay with Rattus norvegicus [4], 0.91. In the assay on Rattus norvegicus [6], this compound had an ED20 of 0.37 mg/kg.

For `CCCCC(=O)Nc1ccc(C2=NNC(=O)CC2)cc1`, the EC50 amounted to 2.64 µg/mL (≈ 9.66 µM) in the assay filed under Homo sapiens [3] (Homo sapiens, read-out: EC50) and 3.34 µg/mL (≈ 12.2 µM) in the assay listed under Homo sapiens [2] (Homo sapiens, read-out: EC50). For the same compound, the Relative activity in the assay filed under Homo sapiens [1] is 148; with Rattus norvegicus [4], 0.34. The compound further came in with an ED20 in the assay with Rattus norvegicus [6] of 1 mg/kg.

On to `CC1CC(=O)NN=C1c1ccc(NC(=O)C(C)(C)Br)cc1` (stereo not given), for which, in the assay listed under Homo sapiens [3] (Homo sapiens, read-out: EC50), the EC50 worked out at 0.33 µg/mL (≈ 0.937 µM). Besides, the Relative activity is recorded as 0.12 with Rattus norvegicus [4] and 66.8 in the assay listed under Rattus norvegicus [7]. In the assay with Rattus norvegicus [5], this compound displayed an ED33 of 3.49 mg/kg. This compound returned an ED20 with Rattus norvegicus [6] of 2.93 mg/kg. For the same compound, the Ratio in assay [8] was determined as 3.9.

As for `CC(=O)Nc1ccc(C2=NNC(=O)CC2)cc1`, the 50% effective concentration (EC50) stood at 1 µg/mL (≈ 4.32 µM) in the assay listed under Homo sapiens [3] (Homo sapiens, read-out: EC50) and 1.09 µg/mL (≈ 4.71 µM) in the assay listed under Homo sapiens [2] (Homo sapiens, read-out: EC50). The Relative activity in the assay listed under Homo sapiens [1] came to 453; in the assay with Rattus norvegicus [4], 1.69. In the assay with Rattus norvegicus [6], this compound showed an ED20 of 0.2 mg/kg.

For `N/N=c1\[nH][nH]/c(=N\N)c2ccccc12` [DIHYDRALAZINE], the EC50 in the assay filed under Homo sapiens [3] amounted to 310 µg/mL (≈ 1630 µM); in the assay filed under Homo sapiens [2] it was 149 µg/mL (≈ 783 µM). In addition, the results for the Relative activity in the assay listed under Homo sapiens [1] and in the assay on Rattus norvegicus [4] were 3 and 1, respectively. In the assay with Rattus norvegicus [6], this compound gave an ED20 of 0.34 mg/kg.

For `CC1CC(=O)NN=C1c1ccc(NC(=O)CCCCl)cc1` (stereo not given), the concentration for a half-maximal effect (EC50) amounted to 1.63 µg/mL (≈ 5.3 µM) in the assay listed under Homo sapiens [3] (Homo sapiens, read-out: EC50) and 1.66 µg/mL (≈ 5.39 µM) in the assay listed under Homo sapiens [2] (Homo sapiens, read-out: EC50). This compound displayed a Relative activity in the assay listed under Homo sapiens [1] of 298. The compound further registered an ED20 in the assay on Rattus norvegicus [6] of 0.32 mg/kg.

In the case of `CN1N=C(c2ccc(NC(=O)CCl)cc2)CCC1=O`, the EC50 was more than 46.4 µg/mL in the assay filed under Homo sapiens [3] (Homo sapiens, read-out: EC50) and more than 46.4 µg/mL in the assay listed under Homo sapiens [2] (Homo sapiens, read-out: EC50). Also, the values for the Relative activity in the assay listed under Homo sapiens [1] and in the assay with Rattus norvegicus [4] were less than 11 and less than 0.34, respectively. The compound also had an ED20 in the assay on Rattus norvegicus [6] of more than 1 mg/kg.

For `CN1N=C(c2ccc(N)cc2)CCC1=O`, the EC50 in the assay listed under Homo sapiens [3] (Homo sapiens, read-out: EC50) is more than 46.4 µg/mL; in the assay filed under Homo sapiens [2] (Homo sapiens, read-out: EC50), more than 46.4 µg/mL. In addition, the Relative activity is on record as less than 11 in the assay listed under Homo sapiens [1] and less than 0.34 with Rattus norvegicus [4]. In the assay with Rattus norvegicus [6], this compound registered an ED20 of more than 1 mg/kg.

`CC(=O)Nc1cccc(C2=NNC(=O)CC2)c1`: the EC50 in the assay filed under Homo sapiens [3] (Homo sapiens, read-out: EC50) is more than 46.4 µg/mL; in the assay filed under Homo sapiens [2] (Homo sapiens, read-out: EC50), more than 46.4 µg/mL. Moreover, the results for the Relative activity in the assay listed under Homo sapiens [1] and with Rattus norvegicus [4] were less than 11 and less than 0.34, respectively. Moreover, the ED20 with Rattus norvegicus [6] was more than 1 mg/kg.

`CCC(Br)C(=O)Nc1ccc(C2=NNC(=O)CC2C)cc1` (stereo not given): in the assay listed under Homo sapiens [3] (Homo sapiens, read-out: EC50), the EC50 worked out at 0.052 µg/mL (≈ 0.148 µM). Besides, the results for the Relative activity with Rattus norvegicus [4] and in the assay filed under Rattus norvegicus [7] were 0.23 and 90.3, respectively. Besides, the ED33 in the assay with Rattus norvegicus [5] came out at 2.58 mg/kg. In the assay on Rattus norvegicus [6], the ED20 worked out at 1.49 mg/kg. The Ratio in assay [8] was 9.6.

In the case of `O=C1CCC(c2ccc(NC(=O)CCCCl)cc2)=NN1`, the EC50 in the assay filed under Homo sapiens [3] (Homo sapiens, read-out: EC50) is more than 46.4 µg/mL; in the assay filed under Homo sapiens [2] (Homo sapiens, read-out: EC50), more than 46.4 µg/mL. Also, the results for the Relative activity in the assay listed under Homo sapiens [1] and in the assay with Rattus norvegicus [4] were less than 11 and less than 0.34, respectively. Further, in the assay on Rattus norvegicus [6], the ED20 is more than 1 mg/kg.

As for `CC1CC(c2ccc(N)cc2)=NNC1=O` (stereo not given), the 50% effective concentration (EC50) in the assay filed under Homo sapiens [3] (Homo sapiens, read-out: EC50) is 43.8 µg/mL (≈ 216 µM); in the assay listed under Homo sapiens [2] (Homo sapiens, read-out: EC50), 46.9 µg/mL (≈ 231 µM). In addition, the Relative activity in the assay filed under Homo sapiens [1] is given as 11; with Rattus norvegicus [4], less than 0.34. For the same compound, in the assay on Rattus norvegicus [6], the ED20 was more than 1 mg/kg.

Consider `CC(Cl)CC(=O)Nc1ccc(C2=NNC(=O)CC2C)cc1` (stereo not given), for which the EC50 in the assay filed under Homo sapiens [3] (Homo sapiens, read-out: EC50) came out at 4.78 µg/mL (≈ 15.5 µM); in the assay listed under Homo sapiens [2] (Homo sapiens, read-out: EC50), 3.29 µg/mL (≈ 10.7 µM). Moreover, the Relative activity is 150 in the assay filed under Homo sapiens [1] and 1.81 in the assay with Rattus norvegicus [4]. The compound also gave an ED20 with Rattus norvegicus [6] of 0.187 mg/kg.

The values above are taken from ChEMBL document CHEMBL1122226, “6-Aryl-4,5-dihydro-3(2H)-pyridazinones. A new class of compounds with platelet aggregation inhibiting and hypotensive activities” (J Med Chem, 1983).
